Hits are enriched below; roughly 2.1% of the tested compounds scored in any of these assays.
UCH37 DUB inh: human UCH37 deubiquitinating enzyme inhibition | AID 588478 | Q9Y5K5 | hit rate 0.33% among 330,000 | inhibition, % (test concentration not listed) | purified proteasome/UCH37, Ub-AMC cleavage fluorescence;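 active = mean inhibition over replicate wells above about 20%, limit read from the data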
Target sequence (Q9Y5K5 whole entry, looked up): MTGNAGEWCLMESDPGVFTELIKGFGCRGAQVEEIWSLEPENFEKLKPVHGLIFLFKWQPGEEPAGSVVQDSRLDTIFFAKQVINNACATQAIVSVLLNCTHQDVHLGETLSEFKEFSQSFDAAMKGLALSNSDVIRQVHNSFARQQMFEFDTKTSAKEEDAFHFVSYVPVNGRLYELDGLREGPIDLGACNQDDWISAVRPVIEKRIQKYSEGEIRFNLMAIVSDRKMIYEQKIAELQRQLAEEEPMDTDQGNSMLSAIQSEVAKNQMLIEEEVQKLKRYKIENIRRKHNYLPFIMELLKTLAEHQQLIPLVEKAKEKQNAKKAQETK
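system = Proteasome-associated human UCH37 deubiquitinase | amount = 0.15 nM proteasome as dispensed | medium = pH 7.4 Tris-HCl (50 mM) with ovalbumin, ATP-MgCl2, DTT | incubation = 30 min preincubation with enzyme, 25 min cleavage at room temperature | detection = AMC fluorescence 355/460 nm | read-out basis = percent inhibition | controls = no-proteasome and no-compound wells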
cardiac RTF act: cardiac RTF calcium sensitization; P19429+P45379; IANBD-labeled TnC RTF fluorescence at EC20 calcium; 0% EC20 calcium, 100% full calcium; activation, % at 7.2 µM; hit rate 0.24% among 340,000;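 active = activation above the mean over all tested compounds plus 3 SD, cut at about 30% in these data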;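 also: rise in fluorescence read as greater calcium sensitivity of cardiac thin filaments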
ARNT TACC3 PPI: disrupts binding between human ARNT and TACC3 | AlphaScreen His-ARNT PAS-B/GST-TACC3 binding, luminescence; TACC3 fragment carries E629A point mutation | inhibition, % at 9.99 µM | hit rate 0.66% among 390,000 | Q9Y6A5;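 active = mean inhibition of replicates at least 50% and at least half of replicates each reaching 50%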
Efflux pump inh: blocks antifungal efflux pumps in multiplex yeast assay; S. cerevisiae Candida pump triplex, Nile Red efflux; inhibition, % at 10 µM; hit rate 0.44% among 330,000;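 active = plate passing quality check with inhibition over a set limit, or well fluorescence over plate mean plus 4 SD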;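 also: Nile Red retained in pooled yeast measured as flow cytometry median fluorescence; higher means more Nile Red kept so more efflux inhibition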
Mot1-301 SUMO: inhibitors of SUMOylation pathway: yeast Mot1-301 growth rescue. S. cerevisiae Mot1-301 growth rescue, ATP luminescence, 38.5C; percent above DMSO median, 100 means doubled. growth rescue, % at 18.8 µM. hit rate 1% among 320,000. AID 2716;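 active = every valid replicate shows activation above 250% relative to neutral control wells; inactive = the rest, any valid replicate at or below 250%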
RTF Ca sens inh: cardiac RTF calcium desensitization | AID 493244 | hit rate 0.12% among 340,000 | inhibition, % at 7.15 µM | P19429+P45379 | IANBD-labeled cardiac RTF, Ca2+ fluorescence;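 active = inhibition above the mean inhibition of all tested compounds plus 3 SD, cut at about 17% in these data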;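 also: assay run at fixed EC70 calcium of 1.6 mM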
Mot1 SUMO dose: SUMO pathway inhibitors in yeast Mot1-301 growth. shares compounds with Mot1-301 SUMO. S. cerevisiae Mot1-301 galactose growth, ATP luminescence, 24 h; -100 = growth of slx-deleted rescue strain. growth activity, percent, % at 42 µM. 2,300 tested, under 10 active. AID 493004;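 active = Signal drops as the depositor expects, and the fitted half-maximal dose is no more than ten times the top valid tested dose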;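 also: more negative values mean stronger growth rescue toward the control strain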
Large screens that a line does not name were inactive (follow-up assays come after a bar, where shown).

Cc1cccc(NC(=O)CSc2nnc(C)c(=O)n2N)c1	Mot1-301 SUMO 461
Cc1ccccc1CS(=O)(=O)Cc1ccc(C(=O)NCC2CCCO2)o1 (centres undefined)	none
CCc1sc(C(=O)Nc2nccs2)cc1C	none
O=C(CN1CCN(c2nc(-c3ccccc3)cs2)CC1)NNC(=O)c1ccc(Br)cc1	Mot1-301 SUMO 655.7 | Mot1 SUMO dose inactive
Nc1nonc1-n1nnc(C(=O)NN=Cc2ccc(OCc3ccccc3F)cc2)c1CN1CCCCC1	none (no result: cardiac RTF act, ARNT TACC3 PPI, Efflux pump inh, Mot1-301 SUMO, RTF Ca sens inh)
CCn1nc(C)c(C=NNC(=O)Cn2nccc2C)c1C	none (no result: cardiac RTF act, ARNT TACC3 PPI, Efflux pump inh, Mot1-301 SUMO, RTF Ca sens inh)
NN1C(=O)NC(c2ccccc2)(c2ccccc2)C1=O	Mot1-301 SUMO 543 (no result: ARNT TACC3 PPI) | Mot1 SUMO dose inactive
COc1ccc(-n2c(SCC(=O)NCC3CCCO3)nc3c(c2=O)SCC3)cc1OC (centres undefined)	Mot1-301 SUMO 672 | Mot1 SUMO dose inactive
CCOCCCNC(=O)C(c1ccc(OC)cc1)N(Cc1cccs1)C(=O)CNC(C)=O (centres undefined)	none
CC(=NNS(=O)(=O)c1ccccc1)c1c[nH]c2ccccc12	none (no result: cardiac RTF act, ARNT TACC3 PPI, Efflux pump inh, Mot1-301 SUMO, RTF Ca sens inh)
COc1ccc(-c2cc(C#N)nc(N3CCN(c4ccccc4)CC3)n2)cc1	Mot1-301 SUMO 425 | Mot1 SUMO dose inactive
COCCCNS(=O)(=O)c1ccc(Oc2ncc(C(F)(F)F)cc2Cl)cc1	Mot1-301 SUMO active | Mot1 SUMO dose inactive
O=c1c2ccccc2nc(/C=C/c2ccccc2)n1CCCO	none
Cc1ccc(CNC(=O)CCn2cc(-c3ccc(C)cc3)nc2CCN)cc1	Mot1-301 SUMO active (no result: UCH37 DUB inh) | Mot1 SUMO dose inactive
COC(=O)c1ccc(NC(=O)CSc2nn3c(=O)c(C)nnc3s2)cc1	ARNT TACC3 PPI 60
CCN(CC)CCNC(=O)CCn1c(=S)[nH]c2cc3c(cc2c1=O)OCO3	Mot1-301 SUMO active | Mot1 SUMO dose inactive
Cc1ccc(-n2[nH]c(C)c(C=NCc3ccncc3)c2=O)cc1	none
Cc1cccc(CSc2ccc(-c3ccco3)nn2)c1	Mot1-301 SUMO 668 (no result: ARNT TACC3 PPI) | Mot1 SUMO dose inactive
NC(=O)N/N=C/c1coc2ccc3ccccc3c2c1=O	Mot1-301 SUMO 334 (no result: UCH37 DUB inh)
Cc1cc2nc3ccc(=[N+](C)C)cc-3sc2cc1N	none (no result: Efflux pump inh, Mot1-301 SUMO)
CCCCNS(=O)(=O)c1ccc(OC)cc1	Mot1-301 SUMO 495 | Mot1 SUMO dose inactive
COc1ccc(NC(=O)CSc2nn3c(=O)c(C)nnc3s2)cc1	ARNT TACC3 PPI 61
CC(C)C(CC(=O)NCc1ccco1)c1ccco1 (centres undefined)	Mot1-301 SUMO 646 | Mot1 SUMO dose inactive
CC(=O)Nc1ccc(/C(C)=N/NC(=O)c2ccncc2)cc1	Mot1-301 SUMO active (no result: UCH37 DUB inh) | Mot1 SUMO dose inactive
O=C(/C=C/c1ccco1)Nc1nc(-c2ccccc2)cs1	none
Cc1ccc(OCC(=O)NN=C/C=C/c2ccco2)cc1	none (no result: cardiac RTF act, ARNT TACC3 PPI, Efflux pump inh, Mot1-301 SUMO, RTF Ca sens inh)
COc1cc(C=NN2CCN(c3ccc(Cl)cc3)CC2)cc(OC)c1OC(C)=O	none (no result: cardiac RTF act, ARNT TACC3 PPI, Efflux pump inh, Mot1-301 SUMO, RTF Ca sens inh)
COC(=O)c1cc(Cl)c(NC(=O)c2ccc(C(C)(C)C)cc2)cc1OC	none
CCOCCCNC(=O)C(c1ccc(OC)cc1)N(Cc1ccc2c(c1)OCO2)C(=O)CNC(C)=O (centres undefined)	Mot1-301 SUMO 442 (no result: ARNT TACC3 PPI) | Mot1 SUMO dose inactive
COc1ccc(C(=O)NN=Cc2ccc(OC(=O)c3cccs3)cc2)cc1	none (no result: cardiac RTF act, ARNT TACC3 PPI, Efflux pump inh, Mot1-301 SUMO, RTF Ca sens inh)
O=C(Cc1ccccc1)NN=Cc1ccc2cccc(O)c2n1	none (no result: cardiac RTF act, ARNT TACC3 PPI, Efflux pump inh, Mot1-301 SUMO, RTF Ca sens inh)
O=C(N/N=C/c1ccccn1)NC12CC3CC(CC(C3)C1)C2	Mot1-301 SUMO 612 (no result: UCH37 DUB inh, cardiac RTF act, RTF Ca sens inh) | Mot1 SUMO dose inactive
O=[N+]([O-])c1ccccc1NN=Cc1ccc2c(c1)OCO2	none (no result: cardiac RTF act, ARNT TACC3 PPI, Efflux pump inh, Mot1-301 SUMO, RTF Ca sens inh)
Cc1ccc(S(=O)(=O)N2CCN(C(=O)CSc3nc(N)cc(=O)[nH]3)CC2)c(C)c1	Mot1-301 SUMO 482 | Mot1 SUMO dose inactive
CC(=NNC(=O)c1ccc(Br)cc1)c1cccnc1	none (no result: cardiac RTF act, ARNT TACC3 PPI, Efflux pump inh, Mot1-301 SUMO, RTF Ca sens inh)
CC(=NNC(=O)c1ccc(N2CCCC2=O)cc1)c1ccncc1	none (no result: cardiac RTF act, ARNT TACC3 PPI, Efflux pump inh, Mot1-301 SUMO, RTF Ca sens inh)
CCOc1ncccc1C(=O)OCC(=O)N(CC)c1ccccc1	Mot1-301 SUMO 439 | Mot1 SUMO dose inactive
